According to ChEMBL document CHEMBL1949631, “Novel 3-phenylpiperidine-4-carboxamides as highly potent and orally long-acting neurokinin-1 receptor antagonists with reduced CYP3A induction” (Bioorg Med Chem, 2012):

Assays:
Substance-P receptor = Substance-P receptor (Homo sapiens, UniProt P25103); assay: Displacement of [125I]BH-SP from tachykinin NK1 receptor in human IM9 cells after 30 mins by scintillation counting; format: cell-based, IM-9
Procedure, shortened: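 Receptor membranes from human IM-9 lymphoblasts (grown 3 days, homogenised, spun 40,000 g) in 50 mM Tris-HCl pH 7.4 with 0.02% BSA, protease inhibitors and 3 mM MnCl2. Incubated with [125I]BH-SP (final 130 pM) for 30 min at room temperature in 0.2 mL. Nonspecific binding defined with 2×10^-6 M SP. Read by rapid GF/C filtration (PEI-soaked filters), three washes, scintillation counting.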

Cavia porcellus [1] = assay: Inhibition of GR73632-induced increase in locomotor activity in Hartley guinea pig at 0.1 mg/kg, iv after 5 mins relative to control; format: functional
Procedure, shortened: (§1)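 Male Hartley guinea pigs, 6–8 per group. Compound or vehicle in DMA-PEG400 (1:1, v/v), 0.5 mL/kg, given intravenously just before intracerebroventricular infusion of the NK1 agonist […]. %inh. is taken from activity counts relative to vehicle-treated and sham-infused groups. Values are averages of 5–10 independent experiments.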

[2] = (§2) Metabolic stability in human liver microsomes assessed as parent compound remaining at 1 uM after 15 to 30 mins by HPLC analysis; format: ADME, Microsome; conditions: liver microsomes, read-out: Stability
Procedure, shortened: (§3)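 Compound at 1 μM incubated with human liver microsomes for 15 and 30 min under standard conditions. Remaining parent compound quantified by HPLC and expressed as μL/mg/min.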

Cavia porcellus [3] = assay: Inhibition of GR73632-induced increase in locomotor activity in po dosed Hartley guinea pig after 1 hr; format: functional; conditions: read-out: ID50 (the source's name)
Procedure, shortened: (§4)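 Male Hartley guinea pigs, 6–8 per group, dosed orally with compound suspended in 0.5% methylcellulose (2 mL/kg), or vehicle, 0.75 h (1 h line) or 23.75 h (24 h line) before intracerebroventricular […] infusion. %inh. comes from locomotor counts corrected for the sham-infused group against the vehicle control. ID50 and 95% CI come from linear regression of the dose–response.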

Cavia porcellus [4] = assay: Inhibition of GR73632-induced increase in locomotor activity in po dosed Hartley guinea pig after 24 hrs; format: functional; conditions: read-out: ID50 (the source's name); procedure, shortened: as §4
[5] = biological target: T1, Nuclear receptor subfamily 1 group I member 2 (Homo sapiens, UniProt O75469); assay: Induction of human PXR-mediated CYP3A activity at 10 uM
T1 sequence (O75469 whole entry): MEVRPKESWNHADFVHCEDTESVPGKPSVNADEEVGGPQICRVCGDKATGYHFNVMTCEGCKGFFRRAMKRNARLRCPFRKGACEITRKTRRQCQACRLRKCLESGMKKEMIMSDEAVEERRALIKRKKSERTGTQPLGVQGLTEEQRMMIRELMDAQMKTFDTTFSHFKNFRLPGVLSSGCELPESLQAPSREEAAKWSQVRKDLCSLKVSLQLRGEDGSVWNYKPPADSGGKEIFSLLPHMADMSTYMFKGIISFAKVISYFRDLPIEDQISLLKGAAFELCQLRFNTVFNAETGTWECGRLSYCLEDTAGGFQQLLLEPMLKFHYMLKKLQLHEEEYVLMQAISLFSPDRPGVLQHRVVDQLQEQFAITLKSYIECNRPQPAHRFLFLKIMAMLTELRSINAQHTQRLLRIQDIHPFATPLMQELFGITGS

[6] = Mean residence time in guinea pig at 1 mg/kg, po; format: ADME, organism-based, Cavia porcellus; set-up: dose 1 mg/kg, route oral; conditions: in vivo
Procedure, shortened: (§5)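 Single oral dose of 1 mg/kg. Blood concentration–time curve used to derive AUC, mean residence time and bioavailability.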

[7] = Metabolic stability in rat microsomes; format: ADME, Microsome
[8] = Oral bioavailability in dog at 1 mg/kg; format: ADME, organism-based, Canis lupus familiaris; conditions: in vivo; procedure, shortened: as §5
[9] = Metabolic stability in guinea pig microsomes; format: ADME, Cavia porcellus, Microsome
[10] = AUC (0 to 24 hrs) in dog at 1 mg/kg, po; format: ADME, organism-based, Canis lupus familiaris; set-up: time < 24 hr, dose 1 mg/kg, route oral; conditions: plasma; procedure, shortened: as §5
[11] = Metabolic stability in dog microsomes; format: ADME, Canis lupus familiaris, Microsome
[12] = Mean residence time in dog at 1 mg/kg, po; format: ADME, organism-based, Canis lupus familiaris; set-up: dose 1 mg/kg, route oral; conditions: in vivo; procedure, shortened: as §5
[13] = AUC (0 to 24 hrs) in guinea pig at 1 mg/kg, po; format: ADME, organism-based, Cavia porcellus; set-up: time < 24 hr, dose 1 mg/kg, route oral; conditions: plasma; procedure, shortened: as §5
[14] = AUC (0 to 24 hrs) in rat at 1 mg/kg, po; format: ADME, organism-based; set-up: time < 24 hr, dose 1 mg/kg, route oral; conditions: plasma; procedure, shortened: as §5
[15] = Oral bioavailability in rat at 1 mg/kg; format: ADME, organism-based; conditions: in vivo; procedure, shortened: as §5
[16] = Oral bioavailability in monkey at 1 mg/kg; format: ADME, organism-based, Macaca mulatta; conditions: rhesus monkey, in vivo; procedure, shortened: as §5
[17] = Metabolic stability in monkey microsomes; format: ADME, Macaca mulatta, Microsome; conditions: rhesus monkey
[18] = Mean residence time in rat at 1 mg/kg, po; format: ADME, organism-based; set-up: dose 1 mg/kg, route oral; conditions: in vivo; procedure, shortened: as §5
[19] = Oral bioavailability in guinea pig at 1 mg/kg; format: ADME, organism-based, Cavia porcellus; conditions: in vivo; procedure, shortened: as §5
[20] = Mean residence time in monkey at 1 mg/kg, po; format: ADME, organism-based, Macaca mulatta; set-up: dose 1 mg/kg, route oral; conditions: rhesus monkey, in vivo; procedure, shortened: as §5
[21] = AUC (0 to 24 hrs) in monkey at 1 mg/kg, po; format: ADME, organism-based, Macaca mulatta; set-up: time < 24 hr, dose 1 mg/kg, route oral; conditions: rhesus monkey, plasma; procedure, shortened: as §5
Cavia porcellus [22] = assay: Inhibition of GR73632-induced increase in locomotor activity in Hartley guinea pig at 0.3 mg/kg, iv after 5 mins relative to control; format: functional; procedure, shortened: as §1
Liver microsomes = assay: as §2; format: ADME, Microsome; conditions: microsomes, 1 µM; procedure, shortened: as §3

Chain of Substance-P receptor (P25103 whole entry): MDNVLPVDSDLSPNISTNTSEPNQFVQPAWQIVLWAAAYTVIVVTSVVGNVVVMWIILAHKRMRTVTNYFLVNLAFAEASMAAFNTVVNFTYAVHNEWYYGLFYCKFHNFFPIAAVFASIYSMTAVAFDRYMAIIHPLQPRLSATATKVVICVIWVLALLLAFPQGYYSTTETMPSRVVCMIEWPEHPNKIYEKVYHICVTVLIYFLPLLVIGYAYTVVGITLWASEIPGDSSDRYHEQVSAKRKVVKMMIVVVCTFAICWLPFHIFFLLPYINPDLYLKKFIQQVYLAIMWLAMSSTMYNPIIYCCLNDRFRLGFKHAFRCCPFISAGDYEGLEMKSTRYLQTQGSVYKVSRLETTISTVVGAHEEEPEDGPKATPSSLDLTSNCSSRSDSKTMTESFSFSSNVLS

CC(=O)N1CCC(C(=O)N2CCC(C(=O)N(C)Cc3cc(C(F)(F)F)cc(C(F)(F)F)c3)=C(c3ccccc3)C2)CC1
IC50 (Substance-P receptor): 170 pM

Cc1cc(F)ccc1[C@H]1CN(C(=O)C(N)=O)CC[C@@H]1C(=O)N(C)Cc1cc(C(F)(F)F)cc(C(F)(F)F)c1
inhibition in vivo at 0.1 mg/kg (Cavia porcellus [1]): 88.8%
microsomal CLint at 1 µM [2]: 30 µL/min/mg
ED50 (Cavia porcellus [3]): 0.14 mg/kg
IC50 (Substance-P receptor): 20 pM
ED50 (Cavia porcellus [4]): 0.72 mg/kg

Cc1cc(F)ccc1[C@@H]1CN(C(=O)C(N)=O)CC[C@H]1C(=O)N(C)Cc1cc(C(F)(F)F)cc(C(F)(F)F)c1
IC50 (Substance-P receptor): > 100000 pM

Cc1cc(F)ccc1[C@H]1CN(C(=O)C(N)=O)CC[C@@H]1C(=O)N(C)[C@@H](C)c1cc(C(F)(F)F)cc(C(F)(F)F)c1
inhibition in vivo at 0.1 mg/kg (Cavia porcellus [1]): 78.9%
Activity [5]: 3%
MRT [6]: 7.5 h
Stability [7]: 13 µL/min/mg
bioavailability [8]: 40%
Stability [9]: 3 µL/min/mg
AUC(0-t) at 24 h [10]: 2150 ng·h/mL
microsomal CLint at 1 µM [2]: 2 µL/min/mg
Stability [11]: 0 µL/min/mg
MRT [12]: 6.5 h
AUC(0-t) at 24 h [13]: 1080 ng·h/mL
ED50 (Cavia porcellus [3]): 0.1 mg/kg
AUC(0-t) at 24 h [14]: 521 ng·h/mL
bioavailability [15]: 29%
bioavailability [16]: 38%
Stability [17]: 14 µL/min/mg
MRT [18]: 4.5 h
bioavailability [19]: 83%
MRT [20]: 6.4 h
ED50 (Cavia porcellus [4]): 0.57 mg/kg
AUC(0-t) at 24 h [21]: 1040 ng·h/mL

Cc1cc(F)ccc1[C@H]1CN(C(=O)C(N)=O)CC[C@@H]1C(=O)N(C)[C@H](C)c1cc(C(F)(F)F)cc(C(F)(F)F)c1
inhibition in vivo at 0.1 mg/kg (Cavia porcellus [1]): 43.1%
microsomal CLint at 1 µM [2]: 57 µL/min/mg
IC50 (Substance-P receptor): 200 pM

CN(Cc1cc(C(F)(F)F)cc(C(F)(F)F)c1)C(=O)[C@@H]1CCNC[C@H]1c1ccccc1 (racemic)
IC50 (Substance-P receptor): 2600 pM

CC(=O)N1CC[C@@H](C(=O)N(C)Cc2cc(C(F)(F)F)cc(C(F)(F)F)c2)[C@H](c2ccccc2)C1 (racemic)
IC50 (Substance-P receptor): 2600 pM

CC(=O)N1CC[C@H](C(=O)N(C)Cc2cc(C(F)(F)F)cc(C(F)(F)F)c2)[C@H](c2ccccc2)C1 (racemic)
IC50 (Substance-P receptor): 3200 pM

CC(=O)NCC(=O)N1CC[C@@H](C(=O)N(C)Cc2cc(C(F)(F)F)cc(C(F)(F)F)c2)[C@H](c2ccccc2)C1 (racemic)
IC50 (Substance-P receptor): 12000 pM

CC(=O)N1CCC(C(=O)N2CC[C@@H](C(=O)N(C)Cc3cc(C(F)(F)F)cc(C(F)(F)F)c3)[C@H](c3ccccc3)C2)CC1 (racemic)
inhibition in vivo at 0.3 mg/kg (Cavia porcellus [22]): 72.1%

CC(=O)N1CCC(C(=O)N2CC[C@@H](C(=O)NCc3cc(C(F)(F)F)cc(C(F)(F)F)c3)[C@H](c3ccccc3)C2)CC1 (racemic)
IC50 (Substance-P receptor): 2700 pM

CC(=O)N1CCC(C(=O)N2CC[C@H](C(=O)N(C)Cc3cc(C(F)(F)F)cc(C(F)(F)F)c3)[C@@H](c3ccc(C)cc3)C2)CC1 (racemic)
IC50 (Substance-P receptor): 180 pM

CC(=O)N1CCC(C(=O)N2CC[C@H](C(=O)N(C)Cc3cc(C(F)(F)F)cc(C(F)(F)F)c3)[C@@H](c3cccc(C)c3)C2)CC1 (racemic)
IC50 (Substance-P receptor): 140 pM

CC(=O)N1CCC(C(=O)N2CC[C@H](C(=O)N(C)Cc3cc(C(F)(F)F)cc(C(F)(F)F)c3)[C@@H](c3ccccc3C)C2)CC1 (racemic)
IC50 (Substance-P receptor): 32 pM
inhibition in vivo at 0.3 mg/kg (Cavia porcellus [22]): 60.1%

CCc1ccccc1[C@H]1CN(C(=O)C2CCN(C(C)=O)CC2)CC[C@@H]1C(=O)N(C)Cc1cc(C(F)(F)F)cc(C(F)(F)F)c1 (racemic)
IC50 (Substance-P receptor): 64 pM

CC(=O)N1CCC(C(=O)N2CC[C@H](C(=O)N(C)Cc3cc(C(F)(F)F)cc(C(F)(F)F)c3)[C@@H](c3ccccc3C(C)C)C2)CC1 (racemic)
IC50 (Substance-P receptor): 210 pM

CC(=O)N1CCC(C(=O)N2CC[C@H](C(=O)N(C)Cc3cc(C(F)(F)F)cc(C(F)(F)F)c3)[C@@H](c3ccc(F)cc3)C2)CC1 (racemic)
IC50 (Substance-P receptor): 52 pM
inhibition in vivo at 0.3 mg/kg (Cavia porcellus [22]): 41.4%

CC(=O)N1CCC(C(=O)N2CC[C@H](C(=O)N(C)Cc3cc(C(F)(F)F)cc(C(F)(F)F)c3)[C@@H](c3ccc(F)cc3C)C2)CC1 (racemic)
Activity [5]: 2%
microsomal CLint at 1 µM [2]: 111 µL/min/mg
IC50 (Substance-P receptor): 47 pM
inhibition in vivo at 0.3 mg/kg (Cavia porcellus [22]): 105%

CC(=O)NCC(=O)N1CC[C@H](C(=O)N(C)Cc2cc(C(F)(F)F)cc(C(F)(F)F)c2)[C@@H](c2ccc(F)cc2C)C1 (racemic)
microsomal CLint at 1 µM [2]: 59 µL/min/mg
IC50 (Substance-P receptor): 43 pM
inhibition in vivo at 0.3 mg/kg (Cavia porcellus [22]): 48.9%

CNC(=O)N1CC[C@H](C(=O)N(C)Cc2cc(C(F)(F)F)cc(C(F)(F)F)c2)[C@@H](c2ccc(F)cc2C)C1 (racemic)
microsomal CLint at 1 µM [2]: 199 µL/min/mg
IC50 (Substance-P receptor): 48 pM
inhibition in vivo at 0.3 mg/kg (Cavia porcellus [22]): 80%

Cc1cc(F)ccc1[C@H]1CN(C(N)=O)CC[C@@H]1C(=O)N(C)Cc1cc(C(F)(F)F)cc(C(F)(F)F)c1 (racemic)
microsomal CLint at 1 µM [2]: 112 µL/min/mg
IC50 (Substance-P receptor): 35 pM
inhibition in vivo at 0.3 mg/kg (Cavia porcellus [22]): 80.3%

CONC(=O)N1CC[C@H](C(=O)N(C)Cc2cc(C(F)(F)F)cc(C(F)(F)F)c2)[C@@H](c2ccc(F)cc2C)C1 (racemic)
inhibition in vivo at 0.1 mg/kg (Cavia porcellus [1]): -23.9%
IC50 (Substance-P receptor): 73 pM

CNC(=O)C(=O)N1CC[C@H](C(=O)N(C)Cc2cc(C(F)(F)F)cc(C(F)(F)F)c2)[C@@H](c2ccc(F)cc2C)C1 (racemic)
microsomal CLint at 1 µM [2]: 115 µL/min/mg
IC50 (Substance-P receptor): 110 pM
inhibition in vivo at 0.3 mg/kg (Cavia porcellus [22]): 51.5%

Cc1cc(F)ccc1[C@H]1CN(C(=O)C(N)=O)CC[C@@H]1C(=O)N(C)Cc1cc(C(F)(F)F)cc(C(F)(F)F)c1 (racemic)
Stability (Liver microsomes): 40 µL/min/mg
IC50 (Substance-P receptor): 52 pM
inhibition in vivo at 0.3 mg/kg (Cavia porcellus [22]): 86.7%

Cc1cc(F)ccc1[C@H]1CN(C(=O)C(=O)NO)CC[C@@H]1C(=O)N(C)Cc1cc(C(F)(F)F)cc(C(F)(F)F)c1 (racemic)
inhibition in vivo at 0.1 mg/kg (Cavia porcellus [1]): -15.5%
microsomal CLint at 1 µM [2]: 2 µL/min/mg
IC50 (Substance-P receptor): 46 pM

CN(Cc1cc(C(F)(F)F)cc(C(F)(F)F)c1)C(=O)[C@H]1CCNC[C@H]1c1ccccc1 (relative stereo)
IC50 (Substance-P receptor): 5600 pM
